Biofilm kill mix – mixtures killing C. albicans biofilm | inhibition, % at 7.6 µM | hit rate 0.02% among 120,000 | C. albicans biofilm persisters + clotrimazole, fluorescence viability; primary screen in compound mixtures of four per well;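 further: compounds exposed to preformed 24 h biofilms for 48 h; 0% = untreated biofilm control and 100% = clotrimazole plus chlorhexidine kill blank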
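Assay system: C. albicans biofilms / Medium: RPMI/MOPS medium, pH 7.0 / Schedule: biofilm formation 24 h, compound exposure 48 h, 37 °C / Measured by: Alamar Blue fluorescence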
Bcl-2 Bim block – inhibitors of Bim-Bcl-2 interaction, human; Bead-based flow cytometry, Bim peptide-Bcl-2 binding; hit rate 0.06% among 190,000; inhibition, % at 10 µM; P10415; AID 950; in the data active means inhibition above about 40%;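 further: 0% = no compound wells with probe peptide and 100% = reference peptide inhibitor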
Target sequence (P10415 whole entry, looked up): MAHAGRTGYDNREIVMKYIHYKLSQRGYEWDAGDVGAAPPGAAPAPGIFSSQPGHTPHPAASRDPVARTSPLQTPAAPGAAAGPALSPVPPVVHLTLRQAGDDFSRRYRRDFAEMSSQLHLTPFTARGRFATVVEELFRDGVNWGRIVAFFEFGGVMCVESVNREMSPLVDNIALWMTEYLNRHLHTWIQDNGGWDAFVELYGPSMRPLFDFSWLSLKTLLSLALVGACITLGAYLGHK
Bim-Bfl-1 – inhibitors of Bim-Bfl-1 interaction, human; hit rate 0.12% among 190,000; inhibition, % at 10 µM; Bead-based flow cytometry, Bim-Bfl-1 binding inhibition; Q16548;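 further: 0% = wells without compound plus tracer and 100% = blocker peptide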
Target sequence (Q16548 whole entry, looked up): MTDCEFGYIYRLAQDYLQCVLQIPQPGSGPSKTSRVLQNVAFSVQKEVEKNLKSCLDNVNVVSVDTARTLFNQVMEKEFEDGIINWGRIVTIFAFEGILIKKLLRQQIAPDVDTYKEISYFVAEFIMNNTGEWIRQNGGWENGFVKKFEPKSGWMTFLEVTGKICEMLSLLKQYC
Bcl-XL Bim block – disrupts Bim peptide binding to human Bcl-XL | inhibition, % at 10 µM | bead flow cytometry, fluorescence | Q07817 | hit rate 0.04% among 190,000
Bim-Bcl-W – inhibitors of Bim-Bcl-W interaction, human; Q92843; hit rate 0.02% among 190,000; AID 952; inhibition, % at 10 µM; bead-based flow cytometry, Bim peptide-Bcl-W binding;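 further: 0% = bound tracer without compound and 100% = peptide blocker; higher means less fluorescent Bim peptide bound to Bcl-W beads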
Target sequence (Q92843 whole entry, looked up): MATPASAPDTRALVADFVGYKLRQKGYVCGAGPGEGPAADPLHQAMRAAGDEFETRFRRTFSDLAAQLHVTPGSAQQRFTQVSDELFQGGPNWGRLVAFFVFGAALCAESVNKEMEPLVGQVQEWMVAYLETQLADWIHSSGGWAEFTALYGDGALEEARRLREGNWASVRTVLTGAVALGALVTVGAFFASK
Bim-Bcl-B – disrupts Bim peptide binding to human Bcl-B. Q9HD36. bead-based flow cytometry. inhibition, % at 10 µM. hit rate 0.073% among 190,000. AID 951;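 further: 0% = tracer peptide without compound and 100% = reference inhibitor peptide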
* hit, by the source's call; x = no result given. In the library only some 0.19% were active in any assay of this set; here they are far more common. Unless noted, no stated cut-off is given here; in the data, active means inhibition above about 40%.

SMILES | Biofilm kill mix | Bcl-2 Bim block | Bim-Bfl-1 | Bcl-XL Bim block | Bim-Bcl-W | Bim-Bcl-B
Cc1nc2scc(-c3ccccc3)c2c(=O)n1N | x | 1 | 0 | 0 | -3 | 0
Cc1nc2ncccn2c1-c1csc(Nc2ccccc2)n1 | 24 | 5 | -1 | 44* | 24 | 20
CC(C)(/C=N/NC(=O)CSCc1ccc(Cl)cc1)CCC#N | 7 | 1 | -3 | -3 | 0 | -4
CN(C)c1ccc(/C=C2\SC(=O)N(CC(O)Cn3c4ccccc4c4ccccc43)C2=O)cc1 (stereo unspecified) | 7 | 7 | 2 | 5 | 4 | 5
CCOCCCNS(=O)(=O)c1ccc(NC(=O)Cc2c(F)cccc2Cl)cc1 | 8 | -6 | -7 | -2 | -1 | -4
CCOc1ccc2oc(-c3ccccc3)c(C(=O)N3CCN(C)CC3)c2c1 | x | -2 | -2 | -3 | -3 | -2
COC(=O)/C(=C/c1c[nH]c2ccccc12)NC(C)=O | 2 | -5 | 0 | -4 | -1 | -2
CCOC(=O)C1CCN(C(=O)Nc2ccc3nc(-c4ccco4)c(-c4ccco4)nc3c2)CC1 | x | 35 | 60* | 19 | 38 | 15
CCN(CC)CCCN1C=C2C(=O)C(C)(OC(=O)C3CCCC3)C(=O)C=C2C=C1c1ccsc1 (stereo unspecified) | 17 | x | x | x | x | x
Cc1cc(N/C(=N/S(=O)(=O)c2cc(F)ccc2F)c2ccccc2)n(-c2ccccc2)n1 | 15 | 50* | 19 | 16 | 18 | 66*
COc1ccc(N2CCN(C(=O)c3cc(=O)[nH]c4ccccc34)CC2)cc1 | -6 | 80* | 58* | 8 | 1 | 74*
CCn1ncc(/C=N/NC(=O)c2cc(Cl)ccc2OC)c1C | 12 | 1 | 0 | -2 | 0 | -3
O=C(CC1C(=O)NCCN1Cc1ccccc1C(F)(F)F)NCCc1ccccn1 (stereo unspecified) | -5 | 1 | -4 | -2 | 0 | -1
COc1ccc(OC)c(NC(=O)C(=O)NNC(=O)C23CC4CC(CC(C4)C2)C3)c1 | 19 | x | x | x | x | x
COc1c(O)ccc(C2NC(=O)NC(C)=C2C(=O)Nc2ccccc2C)c1[N+](=O)[O-] (stereo unspecified) | 21 | -3 | -6 | -3 | -1 | -7
O=C(OCC(=O)c1ccc[nH]1)c1ccccc1 | -6 | 79* | 52* | 2 | 1 | 74*
CCn1c(C)c(C(C)=O)c(N2CCCCC2)nc1=S | x | -9 | -4 | -4 | -1 | 2
O=C(CCS(=O)(=O)Cc1ccccc1F)NCc1ccccc1Cl | 18 | -1 | -13 | -3 | -3 | -6
c1cc2c(cc1-c1csc(NNC3=NCCCCC3)n1)OCCO2 | 9 | 5 | 21 | -1 | -5 | -28
CCOC(=O)c1noc(C)c1C(=O)Nc1nc(C)cc(C)n1 | 15 | -3 | -9 | 0 | -1 | -9
O=C(COC(=O)CCCN=C1NS(=O)(=O)c2ccccc21)NC(=O)NC1CCCC1 | 17 | 97* | 36 | 105* | 72* | 105*
CC[n+]1ccc(/C=C/c2ccc(N(C)C)cc2)c2ccccc21 | 35* | 0 | -2 | 1 | 1 | -5
CSc1n[nH]c2nc3c(c(=O)n12)C1(CCCC1)Cc1ccccc1-3 | 14 | 31 | 44* | 40* | 33 | 31
COCCNc1nc2nonc2nc1N(C)Cc1cccc2cnccc12 | 9 | -2 | -4 | 0 | -1 | -4
CSc1nc2cc(Oc3cccc(Cl)c3Cl)c(Cl)cc2[nH]1 | x | -7 | 5 | -1 | -2 | -6
SMILES | Biofilm kill mix | Bcl-2 Bim block | Bim-Bfl-1 | Bcl-XL Bim block | Bim-Bcl-W | Bim-Bcl-B
COc1cc(C2Nc3cccc4cccc(c34)N2)ccc1OC(C)=O | x | 16 | 43* | 5 | 34 | -1
c1ccc(Nc2ccccn2)cc1 | x | 0 | 0 | -3 | -1 | 1
CC(C)(C=O)C1=CC(=O)c2ccccc2C1=O | 16 | 2 | 49* | 2 | 9 | 15
CCN1C(=O)/C(=C/C=C2\C=CN(CC)c3ccccc32)SC1=S | 4 | 23 | 50* | 10 | 21 | -11
Cc1ccccc1-n1c(SCc2cccc(F)c2)nc2[nH]ncc2c1=O | -7 | 25 | 44* | 39 | 25 | 11
CCN(CC)CCN(C(=O)c1cccc(N2C(=O)CCC2=O)c1)c1nc2cc3c(cc2s1)OCO3 | 20 | -2 | -3 | -2 | 4 | 1
CCCOC(=O)Nc1cc(OC)ccc1[N+](=O)[O-] | 14 | 0 | 2 | 0 | -2 | 0
CN(C)S(=O)(=O)c1cccc(-c2nn(-c3ccccc3)cc2/C=C2\SC(=S)NC2=O)c1 | 5 | 31 | 41* | 43* | 37 | 55*
CCc1ccc([C@@H]2C[C@H]3CN(Cc4ccccc4OC)C(=O)[C@]34CCCN24)cc1 | -5 | -4 | -6 | -6 | 0 | -3
CCOC(=O)CCCNC(=O)c1cncc(O)c1 | x | 72* | 46* | 15 | 11 | 68*
O=C1c2ccccc2C(=O)c2cc(S(=O)(=O)Nc3ccccc3)ccc21 | 12 | 0 | -1 | -6 | -5 | 41*
COc1cccc(NC(=O)CN(C)CC(=O)NC(C)c2ccccc2)c1 (stereo unspecified) | 19 | x | x | x | x | x
CCCCOC(=O)c1nc(Cl)c(Cl)c(N)c1Cl | 17 | 25 | 2 | 3 | -2 | 42*
c1ccc(Nc2cccc(Nc3ccccc3)n2)cc1 | x | 30 | 68* | 15 | 47* | 13
COc1ccc(C(=O)Nc2ccc(C(=O)OCC(=O)c3cccc4ccccc34)cc2)cc1 | 15 | x | 20 | 15 | 24 | 83*
Nc1nc2c(s1)CCc1c-2cnn1-c1ccccc1 | x | 18 | 41* | 12 | 30 | 11
CCOc1ccc(/C=C2\SC(=S)NC2=O)cc1OC | 22 | 0 | 0 | -1 | -4 | 2
CC(c1cccs1)N(Cc1ccco1)C(=S)Nc1ccccc1Cl (stereo unspecified) | 19 | -4 | -4 | -7 | -1 | -7
O=C(/C=C\c1cccs1)N1CCN(Cc2ccc3c(c2)OCO3)CC1 | 13 | -1 | -4 | -1 | -2 | -2
Cc1ccc(-c2cc(-c3ccc4c(c3)OCO4)c(C#N)c(N)n2)o1 | x | 5 | 24 | -1 | 7 | -3
CCOc1c(Cl)cc(CNc2ccc(N3CCCC3)cc2)cc1OC | 15 | 12 | 41* | 1 | 15 | -11
CCCCOc1ccc(CSCCN=C(N)N)cc1 | 31* | -3 | -2 | 0 | 0 | 0
CCOC(=O)C(C(=O)OCC)c1cc(Br)c2noc3c2c1C(=O)c1ccccc1-3 | x | 39 | 43* | 29 | 43* | 10
CSc1nn2c(C(F)(F)F)cc(C(F)(F)F)nc2c1C(=O)O | 6 | x | x | x | x | x
Cc1ccccc1-n1c(SCc2cc(=O)n3ccccc3n2)nc2[nH]ncc2c1=O | x | -10 | -20 | -13 | -2 | -12
